Assay results from different studies.
Protocols differ between the studies behind these lines.
Observed: cell growth or viability

Compound | cell line | test | setting | endpoint | result
Nc1nc(F)nc2c1ncn2[C@@H]1O[C@H](COP(=O)(O)O)[C@@H](O)[C@@H]1O | LLC-MK2 | – | 5 days | CC50 | 60.6 µM
CC(C)(C)NC(=O)N[C@H](C(=O)N1C[C@H]2[C@@H]([C@H]1C(=O)NC(CC1CCC1)C(=O)C(N)=O)C2(C)C)C(C)(C)C (some centres unmarked) | Caco-2 | neutral red | 48 h | CC50 | > 100 µM
COc1ccc(C[C@H](NC(=O)[C@H](C)NC(=O)CN2CCOCC2)C(=O)N[C@@H](Cc2ccccc2)C(=O)C(=O)Nc2ccccc2)cc1 | Caco-2 | ATP luminescence | 48 h | CC50 | 16.2 µM
O=c1c(O[C@@H]2O[C@H](CO)[C@@H](O)[C@H](O)[C@H]2O)c(-c2ccc(O)cc2)oc2cc(O)cc(O)c12 | RD | WST-1 | – | IC50 | 48.8 µM
CC=C1[C@H]2C=C(C)C[C@]1(N(C)C)c1ccc(OC)nc1C2 | IMR-90 | MTT | 100 µM, 24 h | cell death | 5.5%
CC(C)C[C@@H](C=O)NC(=O)[C@H](CC(C)C)NC(=O)[C@H](CC(C)C)NC(=O)OCc1ccccc1 | Caco-2 | neutral red | 48 h | CC50 | < 0.15 µM
CC=C1[C@H]2C=C(C)C[C@]1(N)c1cc(CC)c(=O)[nH]c1C2 | IMR-90 | MTT | 100 µM, 24 h | cell death | 2.2%
Nc1nc(F)nc2c1ncn2[C@@H]1O[C@H](CO)[C@@H](O)[C@@H]1O | LLC-MK2 | – | 5 days | CC50 | 54.1 µM
